ChEMBL document CHEMBL1150387, “Development and experimental validation of a docking strategy for the generation of kinase-targeted libraries” (J Med Chem, 2008)

Columns and labels:
[1] = molecular target: Mitogen-activated protein kinase 9 (Homo sapiens) (UniProt P45984); experiment: Inhibition of JNK2 at 10 uM by HTRF assay relative to control
Procedure, shortened: (§1)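 HTRF kinase assay, one panel of kinases. Inhibitor stock 50 µM in 100% DMSO; tested at 10 µM. ATP and substrate at final levels near Km. Final buffer: 50 mM Hepes/NaOH pH 7.4, 40 µM Na3VO4, 0.005% Tween-20, 1 mM DTT, MnCl2 or MgCl2 at kinase-dependent levels. Started by adding ATP/substrate. Reaction run at room temperature, time varied by kinase. Detection mix in 50 mM Hepes pH 7.4, 0.1% BSA, 150 mM KF, incubated ≥1 h at room temperature. Activity expressed as % of uninhibited control; n=2.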

[2] = molecular target: Protein kinase C gamma type (Homo sapiens) (UniProt P05129); experiment: Inhibition of PKCgamma at 10 uM by HTRF assay relative to control; procedure, shortened: as §1
[3] = molecular target: 3-phosphoinositide-dependent protein kinase 1 (Homo sapiens) (UniProt O15530); experiment: Inhibition of PDK1 at 10 uM by HTRF assay relative to control
[4] = molecular target: Cyclin-dependent kinase 2 (Homo sapiens) (UniProt P24941); experiment: Inhibition of CDK2 at 10 uM by HTRF assay relative to control; procedure, shortened: as §1
[5] = Inhibition of AMPKalpha at 10 uM by HTRF assay relative to control; procedure, shortened: as §1
[6] = molecular target: Vascular endothelial growth factor receptor 1 (Homo sapiens) (UniProt P17948); experiment: Inhibition of FLT1 at 10 uM by HTRF assay relative to control; procedure, shortened: as §1
[7] = molecular target: Mitogen-activated protein kinase 14 (Homo sapiens) (UniProt Q16539); experiment: Inhibition of p38alpha at 10 uM by HTRF assay relative to control; procedure, shortened: as §1
[8] = molecular target: Serine/threonine-protein kinase Chk2 (Homo sapiens) (UniProt O96017); experiment: Inhibition of CHK2 at 10 uM by HTRF assay relative to control; procedure, shortened: as §1
[9] = molecular target: T1, Ephrin type-B receptor 4 (Homo sapiens) (UniProt P54760); experiment: Inhibition of EphB4 at 10 uM by HTRF assay relative to control; procedure, shortened: as §1
T1 sequence (whole entry): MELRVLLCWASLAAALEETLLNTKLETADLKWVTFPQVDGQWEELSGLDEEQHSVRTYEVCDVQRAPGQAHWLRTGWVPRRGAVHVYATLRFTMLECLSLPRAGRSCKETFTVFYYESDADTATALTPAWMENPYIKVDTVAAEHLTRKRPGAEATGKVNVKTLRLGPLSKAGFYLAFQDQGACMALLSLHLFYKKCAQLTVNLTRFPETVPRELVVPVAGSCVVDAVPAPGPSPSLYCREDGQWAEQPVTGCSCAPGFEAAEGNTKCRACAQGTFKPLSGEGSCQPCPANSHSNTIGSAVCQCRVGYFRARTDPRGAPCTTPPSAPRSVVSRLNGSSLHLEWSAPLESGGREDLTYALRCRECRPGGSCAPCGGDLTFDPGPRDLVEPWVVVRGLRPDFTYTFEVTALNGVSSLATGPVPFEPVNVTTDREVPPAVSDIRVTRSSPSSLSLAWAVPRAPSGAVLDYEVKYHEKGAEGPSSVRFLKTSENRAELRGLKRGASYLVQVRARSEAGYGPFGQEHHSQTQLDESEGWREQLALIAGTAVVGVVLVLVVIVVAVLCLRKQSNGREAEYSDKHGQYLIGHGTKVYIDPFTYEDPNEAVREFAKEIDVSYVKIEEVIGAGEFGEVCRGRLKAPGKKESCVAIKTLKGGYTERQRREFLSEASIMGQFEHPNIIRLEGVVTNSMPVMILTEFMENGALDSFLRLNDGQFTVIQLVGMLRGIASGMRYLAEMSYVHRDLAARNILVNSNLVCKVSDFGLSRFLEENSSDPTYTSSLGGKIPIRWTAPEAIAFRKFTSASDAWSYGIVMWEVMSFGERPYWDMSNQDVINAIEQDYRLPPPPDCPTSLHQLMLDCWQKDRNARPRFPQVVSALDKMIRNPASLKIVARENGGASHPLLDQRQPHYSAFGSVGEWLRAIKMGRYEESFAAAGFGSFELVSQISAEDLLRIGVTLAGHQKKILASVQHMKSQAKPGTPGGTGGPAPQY

[10] = molecular target: T2, Tyrosine-protein kinase ZAP-70 (Homo sapiens) (UniProt P43403); experiment: Inhibition of ZAP70 at 10 uM by HTRF assay relative to control; procedure, shortened: as §1
T2 sequence (whole entry): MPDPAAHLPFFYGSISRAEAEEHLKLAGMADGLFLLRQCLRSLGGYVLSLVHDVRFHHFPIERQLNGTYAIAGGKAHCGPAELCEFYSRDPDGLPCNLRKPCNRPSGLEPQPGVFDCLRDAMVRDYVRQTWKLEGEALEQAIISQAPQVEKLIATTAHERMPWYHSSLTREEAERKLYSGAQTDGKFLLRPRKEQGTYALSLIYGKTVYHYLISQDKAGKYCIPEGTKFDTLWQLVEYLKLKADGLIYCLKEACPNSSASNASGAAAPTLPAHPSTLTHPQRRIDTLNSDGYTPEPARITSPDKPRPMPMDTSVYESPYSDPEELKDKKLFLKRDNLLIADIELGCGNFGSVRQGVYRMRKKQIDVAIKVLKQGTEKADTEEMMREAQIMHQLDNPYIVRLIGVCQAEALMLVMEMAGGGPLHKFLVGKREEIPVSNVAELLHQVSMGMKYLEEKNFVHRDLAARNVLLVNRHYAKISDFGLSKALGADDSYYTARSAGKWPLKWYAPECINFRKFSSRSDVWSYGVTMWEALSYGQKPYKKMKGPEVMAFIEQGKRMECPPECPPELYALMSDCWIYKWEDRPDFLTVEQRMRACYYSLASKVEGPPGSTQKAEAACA

[11] = molecular target: Mitogen-activated protein kinase 1 (Homo sapiens) (UniProt P28482); experiment: Inhibition of ERK2 at 10 uM by HTRF assay relative to control; procedure, shortened: as §1
Chain of Mitogen-activated protein kinase 1 (Homo sapiens) (P28482 whole entry): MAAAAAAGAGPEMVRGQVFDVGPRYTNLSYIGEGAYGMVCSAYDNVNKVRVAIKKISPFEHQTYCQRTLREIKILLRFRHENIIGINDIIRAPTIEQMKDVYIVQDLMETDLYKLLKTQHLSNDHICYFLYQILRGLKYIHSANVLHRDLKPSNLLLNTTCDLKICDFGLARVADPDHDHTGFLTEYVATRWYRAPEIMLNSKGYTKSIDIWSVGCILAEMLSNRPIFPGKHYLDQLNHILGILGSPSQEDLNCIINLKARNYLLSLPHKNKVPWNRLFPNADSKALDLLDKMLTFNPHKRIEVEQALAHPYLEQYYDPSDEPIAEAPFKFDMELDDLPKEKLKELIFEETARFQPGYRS

Chain of Mitogen-activated protein kinase 14 (Homo sapiens) (Q16539 whole entry): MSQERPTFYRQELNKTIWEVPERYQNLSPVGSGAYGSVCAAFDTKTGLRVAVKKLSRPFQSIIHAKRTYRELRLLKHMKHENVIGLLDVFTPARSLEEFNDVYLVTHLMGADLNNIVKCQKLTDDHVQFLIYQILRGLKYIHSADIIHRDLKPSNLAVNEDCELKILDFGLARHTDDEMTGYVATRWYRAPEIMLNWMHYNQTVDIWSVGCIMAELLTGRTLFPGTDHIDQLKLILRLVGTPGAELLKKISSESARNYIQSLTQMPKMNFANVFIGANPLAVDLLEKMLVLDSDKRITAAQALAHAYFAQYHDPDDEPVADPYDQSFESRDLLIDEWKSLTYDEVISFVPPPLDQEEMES
Chain of Mitogen-activated protein kinase 9 (Homo sapiens) (P45984 whole entry, looked up): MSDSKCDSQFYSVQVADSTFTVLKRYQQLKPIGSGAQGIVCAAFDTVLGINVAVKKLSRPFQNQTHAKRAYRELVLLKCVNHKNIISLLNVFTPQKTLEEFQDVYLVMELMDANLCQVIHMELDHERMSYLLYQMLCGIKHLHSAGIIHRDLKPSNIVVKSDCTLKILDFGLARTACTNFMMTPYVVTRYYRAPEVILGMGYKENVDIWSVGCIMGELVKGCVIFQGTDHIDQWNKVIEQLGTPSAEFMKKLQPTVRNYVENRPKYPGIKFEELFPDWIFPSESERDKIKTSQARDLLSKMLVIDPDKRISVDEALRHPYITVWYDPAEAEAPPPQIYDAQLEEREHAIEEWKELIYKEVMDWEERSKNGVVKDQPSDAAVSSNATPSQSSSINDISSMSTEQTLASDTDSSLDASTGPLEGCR
Chain of Serine/threonine-protein kinase Chk2 (Homo sapiens) (O96017 whole entry): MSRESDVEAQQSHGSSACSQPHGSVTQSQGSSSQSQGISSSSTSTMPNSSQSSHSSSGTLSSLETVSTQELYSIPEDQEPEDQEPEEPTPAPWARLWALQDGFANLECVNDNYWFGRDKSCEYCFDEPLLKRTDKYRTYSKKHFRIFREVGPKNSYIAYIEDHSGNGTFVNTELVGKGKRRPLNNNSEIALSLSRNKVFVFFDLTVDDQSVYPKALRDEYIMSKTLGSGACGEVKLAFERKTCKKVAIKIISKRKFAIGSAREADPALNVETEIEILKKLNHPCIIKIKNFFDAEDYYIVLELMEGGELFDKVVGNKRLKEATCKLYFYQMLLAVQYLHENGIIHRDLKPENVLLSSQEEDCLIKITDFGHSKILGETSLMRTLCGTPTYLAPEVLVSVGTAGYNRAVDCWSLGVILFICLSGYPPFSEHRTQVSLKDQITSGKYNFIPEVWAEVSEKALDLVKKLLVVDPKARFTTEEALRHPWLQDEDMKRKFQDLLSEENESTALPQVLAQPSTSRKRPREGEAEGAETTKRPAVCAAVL
Chain of 3-phosphoinositide-dependent protein kinase 1 (Homo sapiens) (O15530 whole entry, looked up): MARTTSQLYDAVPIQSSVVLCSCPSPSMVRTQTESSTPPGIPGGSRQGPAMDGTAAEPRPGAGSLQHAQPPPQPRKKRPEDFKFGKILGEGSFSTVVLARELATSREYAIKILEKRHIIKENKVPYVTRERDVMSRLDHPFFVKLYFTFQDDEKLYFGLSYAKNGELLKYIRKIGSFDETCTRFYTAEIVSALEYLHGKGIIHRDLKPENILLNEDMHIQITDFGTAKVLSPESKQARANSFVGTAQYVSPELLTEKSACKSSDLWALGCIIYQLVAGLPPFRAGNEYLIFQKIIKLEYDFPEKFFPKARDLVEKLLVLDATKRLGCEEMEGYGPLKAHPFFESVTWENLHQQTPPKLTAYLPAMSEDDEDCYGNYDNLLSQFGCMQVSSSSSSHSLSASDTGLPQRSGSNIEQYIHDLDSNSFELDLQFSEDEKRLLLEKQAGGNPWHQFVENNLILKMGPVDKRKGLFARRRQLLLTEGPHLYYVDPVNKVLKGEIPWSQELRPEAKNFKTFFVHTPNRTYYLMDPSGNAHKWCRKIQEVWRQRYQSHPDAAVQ
Chain of Vascular endothelial growth factor receptor 1 (Homo sapiens) (P17948 whole entry): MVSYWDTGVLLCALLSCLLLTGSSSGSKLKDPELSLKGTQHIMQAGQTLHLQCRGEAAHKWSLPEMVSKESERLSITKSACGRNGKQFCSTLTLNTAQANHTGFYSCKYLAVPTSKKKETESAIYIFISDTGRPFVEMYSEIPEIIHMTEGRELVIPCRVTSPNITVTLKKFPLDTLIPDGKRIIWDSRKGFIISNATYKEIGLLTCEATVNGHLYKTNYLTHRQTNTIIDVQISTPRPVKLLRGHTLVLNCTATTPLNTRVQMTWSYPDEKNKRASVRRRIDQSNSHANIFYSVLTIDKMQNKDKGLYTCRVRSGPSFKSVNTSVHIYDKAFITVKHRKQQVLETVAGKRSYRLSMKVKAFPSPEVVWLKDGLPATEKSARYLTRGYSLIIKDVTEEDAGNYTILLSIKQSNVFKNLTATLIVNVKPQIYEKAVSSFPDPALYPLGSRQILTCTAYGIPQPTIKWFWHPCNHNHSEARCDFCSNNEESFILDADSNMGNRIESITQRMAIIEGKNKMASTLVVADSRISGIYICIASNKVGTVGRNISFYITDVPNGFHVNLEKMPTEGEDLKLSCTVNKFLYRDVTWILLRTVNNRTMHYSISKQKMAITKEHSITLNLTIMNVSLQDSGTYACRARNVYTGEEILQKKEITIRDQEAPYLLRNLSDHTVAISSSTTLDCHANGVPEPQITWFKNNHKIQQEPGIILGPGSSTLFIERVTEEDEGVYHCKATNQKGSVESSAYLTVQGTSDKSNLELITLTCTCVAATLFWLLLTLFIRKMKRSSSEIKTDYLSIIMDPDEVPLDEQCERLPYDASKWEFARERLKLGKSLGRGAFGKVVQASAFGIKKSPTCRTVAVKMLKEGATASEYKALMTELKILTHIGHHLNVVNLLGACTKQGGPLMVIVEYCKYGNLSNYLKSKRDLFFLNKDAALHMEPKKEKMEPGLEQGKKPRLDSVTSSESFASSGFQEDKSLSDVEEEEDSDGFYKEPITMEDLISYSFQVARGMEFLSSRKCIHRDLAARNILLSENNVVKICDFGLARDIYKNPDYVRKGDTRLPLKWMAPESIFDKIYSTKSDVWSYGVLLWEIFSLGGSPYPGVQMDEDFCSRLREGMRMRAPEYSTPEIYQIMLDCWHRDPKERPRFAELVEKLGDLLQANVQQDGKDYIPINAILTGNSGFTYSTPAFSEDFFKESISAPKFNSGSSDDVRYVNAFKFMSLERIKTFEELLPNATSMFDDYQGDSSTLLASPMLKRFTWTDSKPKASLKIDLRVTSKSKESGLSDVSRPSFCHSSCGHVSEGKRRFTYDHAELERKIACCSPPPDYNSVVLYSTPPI

Row | Structure (SMILES) | inhibition [1] [%] | inhibition [2] [%] | inhibition [3] [%] | inhibition [4] [%] | inhibition [5] [%] | inhibition [6] [%] | inhibition [7] [%] | inhibition [8] [%] | inhibition [9] [%] | inhibition [10] [%] | inhibition [11] [%]
1 | Cc1cc(C(=O)N2CCN(c3ncnc4c3CN(Cc3ccccc3)CC4)CC2)c(C)n1C | 3 | 6 | 0 | 3 | 0 | 0 | 0 | 2 | 0 | 0 | 2
2 | Cc1cccc(Nc2nccc3c2CN(C(=O)c2cc(C)n(C)c2C)CC3)c1 | 3 | 4 | 0 | 8 | 1 | 0 | 0 | 0 | 0 | 4 | 6
3 | COC[C@@H]1CCCN1C(=O)[C@@H]1CCCN1c1cc(Nc2cccc(OC)c2)nc(N)n1 | 2 | 0 | 0 | 7 | 2 | 3 | 8 | 0 | 0 | 0 | 0
4 | COC[C@@H]1CCCN1C(=O)C1CCCN1c1cc(Nc2cccc(Br)c2)ncn1 (some centres not stated) | 0 | 5 | 0 | 4 | 0 | 0 | 0 | 3 | 0 | 0 | 0
5 | COC[C@@H]1CCCN1C(=O)[C@@H]1CCCN1c1nccc(Nc2ccccc2)n1 | 4 | 0 | 1 | 0 | 15 | 1 | 0 | 3 | 0 | 6 | 0
6 | Cc1cccc(Oc2ccnc(N3CCN(C(=O)c4c(C)noc4C)CC3)n2)c1 | 6 | 3 | 0 | 2 | 6 | 7 | 0 | 3 | 0 | 4 | 0
7 | Nc1nc(Nc2ccc(C(=O)NCCc3ccncc3)cc2)cc(N2CCOCC2)n1 | 5 | 0 | 1 | 2 | 0 | 0 | 10 | 0 | 0 | 6 | 0
8 | CN(C)CC(C)(C)CNC(=O)C1CCN(c2cc(N3CCOCC3)nc(N)n2)CC1 | 1 | 3 | 0 | 8 | 11 | 0 | 0 | 2 | 0 | 8 | 0
9 | CN(CCc1ccccn1)C(=O)[C@@H]1CCCN1c1nccc(Nc2ccccc2)n1 | 2 | 6 | 0 | 5 | 0 | 0 | 0 | 3 | 0 | 3 | 3
10 | Clc1ccc2sc(CN3CCN(c4ncnc5c4CN(Cc4ccccc4)CC5)CC3)cc2c1 | 5 | 2 | 3 | 16 | 16 | 0 | 10 | 0 | 0 | 5 | 0
11 | CC(=O)CCCCC(=O)N1CCN(c2nccc(Oc3cccc(C)c3)n2)CC1 | 11 | 0 | 2 | 10 | 9 | 1 | 10 | 0 | 0 | 0 | 0

Results, then the compound that gave them:

Row | inhibition [1] [%] | inhibition [2] [%] | inhibition [3] [%] | inhibition [4] [%] | inhibition [5] [%] | inhibition [6] [%] | inhibition [7] [%] | inhibition [8] [%] | inhibition [9] [%] | inhibition [10] [%] | inhibition [11] [%] | Structure (SMILES)
12 | 38 | 0 | 4 | 15 | 11 | 32 | 37 | 0 | 0 | 9 | 0 | O=C(NCc1ccncc1)c1cccc(Nc2cc(Nc3cccc(Br)c3)ncn2)c1
13 | 5 | 0 | 7 | 5 | 6 | 1 | 10 | 1 | 0 | 2 | 0 | Nc1nc(Nc2ccc3ncsc3c2)cc(N2CCC[C@H]2C(=O)NCCc2cccc(I)c2)n1
14 | 4 | 10 | 0 | 1 | 0 | 21 | 0 | 0 | 4 | 4 | 3 | Cc1cccc(N(C)c2cc(Nc3cccc(C(=O)NCc4ccc(N(C)C)cc4)c3)ncn2)c1
15 | 4 | 0 | 0 | 1 | 8 | 0 | 0 | 0 | 0 | 6 | 0 | Cc1cccc(Nc2nccc(Nc3cccc(C(=O)NCc4ccc(N(C)C)cc4)c3)n2)c1
16 | 1 | 2 | 0 | 24 | 19 | 1 | 1 | 2 | 0 | 6 | 0 | Cc1cccc(Nc2ncnc3c2CN(C(=O)c2ccc(N(C)C)c4ccccc24)CC3)c1
17 | 7 | 5 | 0 | 9 | 0 | 5 | 4 | 0 | 0 | 9 | 0 | CC(=O)N1CCN(C(=O)c2cccc(Nc3cc(N(C)c4cccc(C)c4)ncn3)c2)CC1
18 | 39 | 16 | 0 | 8 | 8 | 42 | 9 | 0 | 0 | 3 | 0 | O=C(NCCc1ccc(O)cc1)c1cccc(Nc2nccc(Nc3ccc4ncsc4c3)n2)c1
19 | 8 | 1 | 2 | 3 | 6 | 83 | 11 | 1 | 0 | 6 | 0 | Cc1cccc(Nc2cc(Nc3cccc(C(=O)N(CC(C)O)CC(C)O)c3)ncn2)c1 (configuration not stated)
20 | 9 | 1 | 4 | 1 | 13 | 15 | 5 | 4 | 0 | 3 | 0 | COc1cccc(Nc2cc(Nc3cccc(C(=O)N(C)CCc4ccccn4)c3)nc(N)n2)c1
21 | 0 | 5 | 0 | 4 | 1 | 8 | 0 | 2 | 0 | 0 | 0 | Cc1cccc(N(C)c2cc(Nc3cccc(C(=O)N4CCCC5CCCCC54)c3)ncn2)c1 (configuration not stated)
22 | 22 | 2 | 0 | 12 | 5 | 0 | 20 | 0 | 0 | 4 | 4 | Cc1cccc(N(C)c2cc(Nc3cccc(C(=O)NCCCn4ccnc4)c3)ncn2)c1
